# Where two headings read alike, the source gives them in different places.
# Experiments:
# NCI-H460 cells [1] = assay: γ-H2AX immunofluorescence staining; type: cell-based, human; conditions: 10 µM, 24 h post-treatment
# LC3 (LC3-II) = assay: Immunoblotting of autophagy marker LC3; type: cell-based, human; conditions: Western blotting; 1a 0-30 µM 6 h or 10 µM 6-24 h; cisplatin 0-20 µM 6 h
# NCI-H460 cells [2] = assay: Lysosomal integrity; type: cell-based, human; conditions: 10 µM, 24 h
# Procedure, shortened: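 NCI-H460 cells were exposed to test compound (10 μM) for 24 h and then stained. Stains were acridine orange (10 μM), LysoTracker Deep Red with MitoTracker Green (50 nM), and pepstatin A–BODIPY FL conjugate (1 μM) co-stained with LysoTracker Deep Red. Imaging was by confocal microscopy, checking vesicular staining loss and cytosolic probe leakage against vehicle.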
# [3] = system: CCD-19Lu normal lung fibroblast; assay: Anti-proliferative NBB assay; type: cell-based, human; conditions: read-out: IC50 CCD-19Lu; 72 h
# NCI-H460 cells [4] = assay: Annexin V-FITC/PI double staining, flow cytometry; type: cell-based, human; conditions: 20 µM, 72 h
# NCI-H460 cells [5] = assay: Mitochondrial depolarization assay; type: cell-based, human; conditions: 10 µM, 24 h, relative to vehicle
# NCI-H460 cells [6] = assay: Cell cycle analysis by flow cytometry; type: cell-based, human; conditions: 10 µM
# A2780 ovarian carcinoma = assay: Anti-proliferative NBB assay; type: cell-based, human; conditions: read-out: IC50 A2780; 72 h
# [7] = system: MDA-MB-231 triple-negative breast cancer carcinoma; assay: Anti-proliferative NBB assay; type: cell-based, human; conditions: read-out: IC50 MDA-MB-231; 72 h
# [8] = system: NCI-H460 non-small cell lung carcinoma; assay: Anti-proliferative NBB assay; type: cell-based, human; conditions: read-out: IC50 NCI-H460; 72 h
# [9] = system: HCT116 colorectal carcinoma; assay: Anti-proliferative NBB assay; type: cell-based, human; conditions: read-out: IC50 HCT116; 72 h
# [10] = system: PLC primary liver carcinoma; assay: Anti-proliferative NBB assay; type: cell-based, human; conditions: read-out: IC50 PLC; 72 h
# [11] = system: NCI-H460 lung cancer xenografts; assay: In vivo anti-tumor study; design: species or system nude mouse; conditions: 1a 25 mg kg^−1 i.v., 14 days
# Procedure, shortened: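 Nude mice bearing NCI-H460 xenografts were randomised into groups (n = 6). Groups received test compound (25 mg kg⁻¹) or PBS vehicle i.v. for 14 days; cisplatin (1.5 mg kg⁻¹ i.v.) on a similar regimen served as positive control. Tumour volume was tracked. Dissected tumours were weighed and examined by H&E and Ki-67 immunohistochemistry. Data are given as mean ± standard error.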
# [12] = system: NCI-H460 cells stably expressing mRFP-GFP-LC3; assay: Live cell imaging of mRFP-GFP-tagged LC3; type: cell-based, human; conditions: 10 µM, 24 h
# calf thymus DNA (ctDNA) = assay: UV-vis absorption titration with DNA; type: binding; conditions: complex 30 µM, Tris-HCl pH 7.4
# [13] = system: NCI-H460 cancer cells and CCD-19Lu normal fibroblast cells; assay: Comparative cellular uptake, cancer versus normal cells, ICP-MS; type: cell-based, human
# ctDNA = assay: DNA binding affinity by isothermal titration calorimetry; design: species or system calf
# NCI-H460 cells [14] = assay: Intracellular oxidant level; type: cell-based, human; conditions: 10 µM, 24 h
# [15] = Lipophilicity measurement; type: physicochemical; conditions: n-octanol / 0.9 % aqueous NaCl, 298 K
# NCI-H460 cells [16] = assay: Cellular uptake of platinum by ICP-MS; type: cell-based, human; conditions: for decrease in Pt levels in cells: 2 h treatment
# [17] = target: guanine–cytosine (GC)-rich DNA; assay: DNA binding affinity by ITC; conditions: read-out: KD (GC-rich DNA), one-site binding model, pH 7.4
# [18] = system: different cancer cell lines; assay: Anti-proliferative NBB assay, summary over several cancer cell lines; type: cell-based, human; conditions: for IC50: read-out: IC50 toward different cell lines, NCI-H460 lung, PLC liver and HCT116 colorectal carcinomas
# Aqueous solubility = type: physicochemical
# [19] = Particle size by nanoparticle tracking analysis; type: physicochemical
# [20] = system: β-glucosidase (from almonds); assay: Enzymatic cleavage of the glycosidic linkage, UPLC/MS; type: in vitro ADME
# Procedure, shortened: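 Test compound incubated with almond β-glucosidase (0.5 U mL⁻¹) in PBS pH 5.8 at 37 °C for up to 24 h. Enzyme-free controls were run in PBS pH 5.8 and pH 7.4. Release of the deglycosylated aglycone was followed over time by UPLC/MS peak tracking (retention time and m/z).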
# [21] = In vivo systemic toxicity; design: species or system nude mouse
# Procedure, shortened: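 Tumour-bearing nude mice (n = 6) received test compound (25 mg kg⁻¹ i.v.) or PBS vehicle for 14 days. Body weight was tracked throughout. At day 14, major organs were harvested for H&E histology, and blood was analysed for ALT and creatinine.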
# [22] = system: DNA duplex bearing cytosine–cytosine (CC) mismatched base pairs; assay: DNA binding affinity by ITC
# NCI-H460 cells [23] = assay: Subcellular distribution of platinum content by ICP-MS; type: cell-based, human; conditions: 24 h treatment
# [24] = system: telomeric G-quadruplex (HTelo) DNA; assay: UV-vis absorption titration with DNA; type: binding; conditions: at λmax of 345 nm
compound,measurement,setting,value
"N.N.[Cl][Pt][Cl] [Cisplatin, reference compound]",γ-H2AX foci in nuclei,NCI-H460 cells [1],even more markedly increased
same,level of LC3-II,LC3 (LC3-II),dose-dependent increase
same,lysosomal integrity,NCI-H460 cells [2],negligible damage to the cellular lysosomes
same,IC50,[3],30.8 ± 4.9 µM
same,late apoptosis (annexin V-positive and PI-positive),NCI-H460 cells [4],87.2%
same,decrease in red fluorescence of JC-1 (mitochondrial depolarization),NCI-H460 cells [5],8.3%
same,increase in G2/M populations,"NCI-H460 cells [6]; 24 h, versus vehicle",53.7%
same,IC50,A2780 ovarian carcinoma,8.9 ± 0.7 µM
same,IC50,[7],19.7 ± 1.6 µM
same,IC50,[8],6.9 ± 0.5 µM
same,IC50,[9],5.1 ± 0.4 µM
same,IC50,[10],9.1 ± 1.2 µM
[Pt(tpy)(C?CArOGlu)](CF3SO3) [Complex 1a],γ-H2AX foci in nuclei,NCI-H460 cells [1],some significant fluorescent γ-H2AX foci
same,level of LC3-II,LC3 (LC3-II),increased levels
same,lysosomal integrity,NCI-H460 cells [2],disruption of lysosomes
same,immunohistochemical staining for Ki-67 in tumor specimens,[11],significant reduction
same,Pearson's colocalization coefficient of green and red LC3 puncta,[12],0.64
same,bathochromic (red) shift of lowest-energy absorption band upon addition of ctDNA,calf thymus DNA (ctDNA),42 nm
same,hypochromism upon addition of ctDNA,calf thymus DNA (ctDNA); lowest-energy absorption band,16.8%
same,fold higher Pt accumulation in NCI-H460 than in CCD-19Lu cells,[13],1.9 fold
same,IC50,[3],> 100 µM
same,fold lower KD than 2 (ctDNA),ctDNA; 1a versus 2,27.5 fold
same,Kd,"ctDNA; read-out: KD (ctDNA), ITC, one-site binding model, pH 7.4",0.48 µM
same,necrotic cell death (annexin V-negative and PI-positive),NCI-H460 cells [4],91%
same,increment in DCF fluorescence intensity versus vehicle control,NCI-H460 cells [14],~1.2 fold
same,decrease in red fluorescence of JC-1 (mitochondrial depolarization),NCI-H460 cells [5],ca. 21%
same,lipophilicity (log P),[15],−0.88
same,increase in G0/G1 populations,"NCI-H460 cells [6]; 24 h, versus vehicle",9.3%
same,change in cell populations on prolonging treatment to 48 h,NCI-H460 cells [6]; 48 h compared with 24 h,no significant increase in cell populations
same,fold higher intracellular Pt level than 1b,"NCI-H460 cells [16]; 10 µM, after 24 h",ca. 3.2 fold
same,fold higher intracellular Pt level than 1c,"NCI-H460 cells [16]; 10 µM, after 24 h",~8 fold
same,fold higher intracellular Pt level than 1d,"NCI-H460 cells [16]; 10 µM, after 24 h",~1.6 fold
same,decrease in Pt levels in cells,NCI-H460 cells [16]; hypertonic sucrose (450 mM),27.4%
same,decrease in Pt levels in cells,NCI-H460 cells [16]; incubation at 4 °C,77.1%
same,reduction in the cellular Pt level (upper figure),NCI-H460 cells [16]; low temperature (4 °C) or inhibition of endocytosis,up to 80%
same,decrease in Pt levels in cells,NCI-H460 cells [16]; nocodazole (50 µM),41.9%
same,Kd,[17],74.1 µM
same,IC50,A2780 ovarian carcinoma,8.7 ± 0.2 µM
same,fold higher anti-proliferative activity than 1b,"[18]; most of the cancer cell lines, 72 h",1.4- to 2.4 fold
same,IC50,[18]; 24 h post-treatment,> 100 µM
same,IC50,[18]; after 48 h,54.6 to 74.5 µM
same,solubility (water),Aqueous solubility,8600 µg/mL
same,average hydrodynamic diameter,[19]; RPMI 1640 cell culture medium containing 10% fetal bovine serum,87.3 ± 4.6 nm
same,average hydrodynamic diameter,"[19]; aqueous solution containing 1% DMSO, 100 µM",139.6 ± 2.5 nm
same,IC50,[7],23.8 ± 5.8 µM
same,conversion of 1a into 1d,"[20]; buffer control without β-glu, PBS pH 5.8, 24 h",ca. 2%
same,conversion of 1a into 1d,"[20]; β-glu 0.5 U mL^−1, PBS pH 5.8, 37 °C, 24 h",more than 70%
same,IC50,[8],7.1 ± 0.3 µM
same,"histopathology of major organs (heart, liver, spleen, lungs and kidneys)","[21]; 25 mg kg^−1 i.v., after 14 days, H&E",No obvious histopathological lesion
same,plasma level of alanine aminotransferase (ALT),"[21]; 25 mg kg^−1 i.v., day 14",comparable to those in the vehicle control
same,plasma level of creatinine (CREA),"[21]; 25 mg kg^−1 i.v., day 14",comparable to those in the vehicle control
same,death or weight loss of mice,[21]; throughout the 14-day treatment period,None of the mice died or displayed any sign of weight loss
same,fold higher binding affinity than 2 (CC mismatched DNA),[22]; 1a versus 2,4.3 fold
same,Kd,"[22]; read-out: KD (CC mismatched DNA), ITC, one-site binding model, pH 7.4",19.6 µM
same,Pt content in cytosolic fraction,NCI-H460 cells [23],55%
same,Pt content in mitochondrial fraction,NCI-H460 cells [23],37%
same,Pt content in nuclear fraction,NCI-H460 cells [23],9%
same,hypochromism upon addition of HTelo DNA,[24],19.6%
same,IC50,[9],7.5 ± 0.6 µM
same,IC50,[10],17.2 ± 1.2 µM

# From PMC8635173 (Chemical Science, 2021)
